{"source": "ChEMBL document CHEMBL3272112", "about": "“Cycloalkanones. 8. Hypocholesterolemic activity of long-chain ketones related to pentadecanone” (J Med Chem, 1976)", "key": {"Rattus norvegicus [1]": {"tested_on": "Rattus norvegicus", "experiment": "Toxicity in Sprague-Dawley rat assessed as increase in body weight at 10 mg/kg/day measured on day 16 (reference value: 195 +/- 16%)", "assay_type": "organism-based", "conditions": "in vivo"}, "Rattus norvegicus [2]": {"tested_on": "Rattus norvegicus", "experiment": "Toxicity in Sprague-Dawley rat assessed as increase in body weight at 10 mg/kg/day measured on day 10 (reference value: 160 +/- 13%)", "assay_type": "organism-based", "conditions": "in vivo"}, "Rattus norvegicus [3]": {"tested_on": "Rattus norvegicus", "experiment": "Hypocholesterolemic activity in Sprague-Dawley rat assessed as serum cholesterol level at 10 mg/kg/day, po administered via intubation measured on day 4 by Liebermann-Burchard method relative to control", "assay_type": "functional", "outline": "(§1)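 Male Sprague-Dawley rats given compound homogenized in 1% CMC once daily at 11:00 a.m. by oral intubation needle (0.2 cc), doses calculated on weekly body weights; tail-vein blood drawn 24 h after last dose; nonhemolyzed serum (30 μ) assayed by modified Liebermann-Burchard method; N = 8; % of control, mean ± SD; Student's t test.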"}, "Rattus norvegicus [4]": {"tested_on": "Rattus norvegicus", "experiment": "Hypocholesterolemic activity in Sprague-Dawley rat assessed as serum cholesterol level at 10 mg/kg/day, po administered via intubation measured on day 16 by Liebermann-Burchard method relative to control", "assay_type": "functional", "outline": "as §1"}, "Rattus norvegicus [5]": {"tested_on": "Rattus norvegicus", "experiment": "Hypocholesterolemic activity in Sprague-Dawley rat assessed as serum cholesterol level at 10 mg/kg/day, po administered via intubation measured on day 10 by Liebermann-Burchard method relative to control", "assay_type": "functional", "outline": "as §1"}, "Rattus norvegicus [6]": {"tested_on": "Rattus norvegicus", "experiment": "Uterotrophic activity in ovariectomized weaned Sprague-Dawley rat assessed as uterine weight at 10 mg/kg/day measured after 3 days (reference value: 100 +/- 15%)", "assay_type": "ADME, organism-based, Uterus", "conditions": "in vivo, 72 h", "outline": "(§2)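 Weaned rats were ovariectomized and left untreated for 3 days. They were then dosed for 3 days with 17-ethinylestradiol 10 µg/kg/day or test compound 10 mg/kg/day, with 1% CMC as the vehicle control. Rats were then killed and the uterus removed, trimmed and weighed. Results are % of control uterine weight, mean ± SD; N = 7; Student's t test.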"}, "Rattus norvegicus [7]": {"tested_on": "Rattus norvegicus", "experiment": "Uterotrophic activity in ovariectomized weaned Sprague-Dawley rat assessed as uterine weight at 10 ug/kg/day measured after 3 days (reference value: 100 +/- 15%)", "assay_type": "ADME, organism-based, Uterus", "conditions": "in vivo, 0.01 mg/kg, 72 h", "outline": "as §2"}}}
{"molecule": "CCCCCCCCCCCCCC(C)=O", "values": [{"measurement": "Activity", "setting": "Rattus norvegicus [1]", "result": 233, "unit": "%"}, {"measurement": "Activity", "setting": "Rattus norvegicus [2]", "result": 156, "unit": "%"}, {"measurement": "Activity", "setting": "Rattus norvegicus [3]", "result": 114, "unit": "%"}, {"measurement": "Activity", "setting": "Rattus norvegicus [4]", "result": 98, "unit": "%"}, {"measurement": "Activity", "setting": "Rattus norvegicus [5]", "result": 113, "unit": "%"}]}
{"molecule": "CCOC(=O)C(C)(C)Oc1ccc(Cl)cc1", "note": "[CLOFIBRATE]", "values": [{"measurement": "Activity", "setting": "Rattus norvegicus [3]", "result": 100, "unit": "%"}, {"measurement": "Activity", "setting": "Rattus norvegicus [4]", "result": 106, "unit": "%"}, {"measurement": "Activity", "setting": "Rattus norvegicus [5]", "result": 98, "unit": "%"}]}
{"molecule": "CCCCCCCCCCCCCCCC(C)=O", "values": [{"measurement": "Activity", "setting": "Rattus norvegicus [6]", "result": 76, "unit": "%"}, {"measurement": "Activity", "setting": "Rattus norvegicus [1]", "result": 229, "unit": "%"}, {"measurement": "Activity", "setting": "Rattus norvegicus [2]", "result": 165, "unit": "%"}, {"measurement": "Activity", "setting": "Rattus norvegicus [3]", "result": 83, "unit": "%"}, {"measurement": "Activity", "setting": "Rattus norvegicus [4]", "result": 74, "unit": "%"}, {"measurement": "Activity", "setting": "Rattus norvegicus [5]", "result": 75, "unit": "%"}]}
{"molecule": "CCCCCCCCCCCCCCCCC(C)=O", "values": [{"measurement": "Activity", "setting": "Rattus norvegicus [1]", "result": 242, "unit": "%"}, {"measurement": "Activity", "setting": "Rattus norvegicus [2]", "result": 175, "unit": "%"}, {"measurement": "Activity", "setting": "Rattus norvegicus [3]", "result": 79, "unit": "%"}, {"measurement": "Activity", "setting": "Rattus norvegicus [4]", "result": 73, "unit": "%"}, {"measurement": "Activity", "setting": "Rattus norvegicus [5]", "result": 86, "unit": "%"}]}
{"molecule": "CCCCCCCCCCCCC(=O)CCC", "values": [{"measurement": "Activity", "setting": "Rattus norvegicus [1]", "result": 213, "unit": "%"}, {"measurement": "Activity", "setting": "Rattus norvegicus [2]", "result": 175, "unit": "%"}, {"measurement": "Activity", "setting": "Rattus norvegicus [3]", "result": 65, "unit": "%"}, {"measurement": "Activity", "setting": "Rattus norvegicus [4]", "result": 103, "unit": "%"}, {"measurement": "Activity", "setting": "Rattus norvegicus [5]", "result": 89, "unit": "%"}]}
{"molecule": "CCCCCCCCC(=O)CCCCCCC", "values": [{"measurement": "Activity", "setting": "Rattus norvegicus [1]", "result": 209, "unit": "%"}, {"measurement": "Activity", "setting": "Rattus norvegicus [2]", "result": 167, "unit": "%"}, {"measurement": "Activity", "setting": "Rattus norvegicus [3]", "result": 102, "unit": "%"}, {"measurement": "Activity", "setting": "Rattus norvegicus [4]", "result": 72, "unit": "%"}, {"measurement": "Activity", "setting": "Rattus norvegicus [5]", "result": 97, "unit": "%"}]}
{"molecule": "CCCCCCCCCC(=O)CCCCCC", "values": [{"measurement": "Activity", "setting": "Rattus norvegicus [1]", "result": 207, "unit": "%"}, {"measurement": "Activity", "setting": "Rattus norvegicus [2]", "result": 169, "unit": "%"}, {"measurement": "Activity", "setting": "Rattus norvegicus [3]", "result": 89, "unit": "%"}, {"measurement": "Activity", "setting": "Rattus norvegicus [4]", "result": 77, "unit": "%"}, {"measurement": "Activity", "setting": "Rattus norvegicus [5]", "result": 89, "unit": "%"}]}
{"molecule": "CCCCCCCCCCC(=O)CCCCC", "values": [{"measurement": "Activity", "setting": "Rattus norvegicus [1]", "result": 209, "unit": "%"}, {"measurement": "Activity", "setting": "Rattus norvegicus [2]", "result": 168, "unit": "%"}, {"measurement": "Activity", "setting": "Rattus norvegicus [3]", "result": 70, "unit": "%"}, {"measurement": "Activity", "setting": "Rattus norvegicus [4]", "result": 100, "unit": "%"}, {"measurement": "Activity", "setting": "Rattus norvegicus [5]", "result": 92, "unit": "%"}]}
{"molecule": "C#C[C@]1(O)CC[C@H]2[C@@H]3CCc4cc(O)ccc4[C@H]3CC[C@@]21C", "note": "[ETHINYL ESTRADIOL]", "values": [{"measurement": "Activity", "setting": "Rattus norvegicus [7]", "result": 372, "unit": "%"}]}
{"molecule": "CCCCCCCCCCCC(=O)CCCC", "values": [{"measurement": "Activity", "setting": "Rattus norvegicus [1]", "result": 206, "unit": "%"}, {"measurement": "Activity", "setting": "Rattus norvegicus [2]", "result": 165, "unit": "%"}, {"measurement": "Activity", "setting": "Rattus norvegicus [3]", "result": 63, "unit": "%"}, {"measurement": "Activity", "setting": "Rattus norvegicus [4]", "result": 94, "unit": "%"}, {"measurement": "Activity", "setting": "Rattus norvegicus [5]", "result": 89, "unit": "%"}]}
{"molecule": "CCCCCCCCCCCCCC(=O)CC", "values": [{"measurement": "Activity", "setting": "Rattus norvegicus [1]", "result": 212, "unit": "%"}, {"measurement": "Activity", "setting": "Rattus norvegicus [2]", "result": 167, "unit": "%"}, {"measurement": "Activity", "setting": "Rattus norvegicus [3]", "result": 64, "unit": "%"}, {"measurement": "Activity", "setting": "Rattus norvegicus [4]", "result": 92, "unit": "%"}, {"measurement": "Activity", "setting": "Rattus norvegicus [5]", "result": 83, "unit": "%"}]}
